Test [1] concerns the target T1, Trypanothione reductase (Trypanosoma brucei brucei, UniProt P39051). Put plainly: Inhibition of recombinant trypanothione reductase from Trypanosoma brucei brucei S427 by DTNB-coupled spectrophotometric assay. In short, it runs like this:
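Recombinant T. brucei brucei S427 TryR tested in a nonenzymatically coupled spectrophotometric assay, where DTNB reduction to TNB is followed as A412 increase. IC50 is the mean of independent duplicates (at least two replicates).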

For a further test, the system named is MRC5. The test can be described thus: Cytotoxicity against human MRC5 cells by resazurin fluorescence-based viability assay. It counts as cell-based. Put shortly:
(§1)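 Bloodstream-form T. b. brucei parasites and MRC5 cells were assayed in resazurin fluorescence-based viability tests. […] Pentamidine served as the positive control in all T. brucei plates.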
A general note: Alamar Blue is a resazurin reagent that responds to reducing activity.

In test [2] the test system is Trypanosoma brucei brucei. Put plainly: Antitrypanosomal activity against blood stream form Trypanosoma brucei brucei by resazurin fluorescence-based viability assay. It counts as functional, organism-based. In short, it runs like this:
as §1

Test [3] has as its target T1, Trypanothione reductase. The test can be described thus: Competitive inhibition of recombinant trypanothione reductase from Trypanosoma brucei brucei S427 by Lineweaver burk method.

For 72 molecules, IC50, EC50 and Ki results are on record in ChEMBL document CHEMBL1833819, “Dihydroquinazolines as a novel class of Trypanosoma brucei trypanothione reductase inhibitors: discovery, synthesis, and characterization of their binding mode by protein crystallography” (J Med Chem, 2011).

Usually IC50 stands for the concentration needed to halve the response being measured. One may read the EC50 as the concentration at which the effect is half-maximal. Usually Ki stands for the dissociation constant of the complex between target and ligand, obtained from inhibition or displacement.

The structures appear in SMILES notation. Some results are limits rather than exact numbers.

T1 sequence (P39051 whole entry): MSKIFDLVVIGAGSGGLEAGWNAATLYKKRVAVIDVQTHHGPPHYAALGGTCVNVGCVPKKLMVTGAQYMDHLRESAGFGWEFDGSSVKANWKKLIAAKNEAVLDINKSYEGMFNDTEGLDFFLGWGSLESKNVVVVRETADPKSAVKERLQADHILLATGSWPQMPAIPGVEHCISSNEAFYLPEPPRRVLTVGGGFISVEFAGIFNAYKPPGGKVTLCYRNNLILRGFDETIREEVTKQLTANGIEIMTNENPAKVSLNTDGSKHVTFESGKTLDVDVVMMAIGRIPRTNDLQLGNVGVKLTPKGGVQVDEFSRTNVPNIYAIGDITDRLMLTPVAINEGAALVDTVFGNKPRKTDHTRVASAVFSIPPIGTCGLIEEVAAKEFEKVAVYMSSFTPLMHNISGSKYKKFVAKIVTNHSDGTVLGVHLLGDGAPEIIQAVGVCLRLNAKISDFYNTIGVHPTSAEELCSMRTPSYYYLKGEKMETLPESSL

Take `CC1=Nc2ccc(Cl)cc2C(c2ccccc2)N1CCN1CCOCC1` (racemic): the IC50 at Trypanothione reductase [1] was 2800 nM.
For `CC1=Nc2ccc(Cl)cc2C(c2ccccc2)N1CCCN(C)C` (racemic), the IC50 at Trypanothione reductase [1] is 1000 nM. Moreover, the EC50 in the test with MRC5 amounted to 2700 nM.
Take `CC1=Nc2ccc(-c3cc4ccccc4o3)cc2C(c2ccccc2)N1CCN1CCCCC1` (racemic): on Trypanothione reductase [1], the IC50 worked out at 8500 nM.
For the molecule `CC1=Nc2ccc(Cl)cc2C(O)(c2ccc(C)cc2)N1CCN1CCCCC1` (racemic), the IC50 at Trypanothione reductase [1] was found to be 710 nM. The EC50 in test [2] was 1500 nM; in the test on MRC5, 5700 nM.
On to `CCN1C(C)=Nc2ccc(Cl)cc2C1c1ccccc1` (racemic), for which, at Trypanothione reductase [1], the IC50 is 1200 nM.
For `CC1=Nc2ccc(Cl)cc2C(c2ccc(C(C)(C)C)cc2)N1CCN1CCCCC1` (racemic), on Trypanothione reductase [1], the IC50 was determined as 7900 nM.
On the same count and under the same terms, the result for `CC1=Nc2ccc(Cl)cc2C(c2ccccc2)N1CCO` (racemic) reads 1700 nM; that for `COCC(=O)NCCN1C(C)=Nc2ccc(Cl)cc2C1c1ccccc1` (racemic), 1300 nM; that for `O=C1CN2C(=Nc3ccc(Br)cc3C2c2ccccc2)CCN1` (racemic), 39000 nM.
On the same count and under the same terms, for `COc1cccc(C2c3cc(Cl)ccc3N=C(C)N2CCN2CCCCC2)c1` (stereo unspecified) the value was 28000 nM; for `COc1ccc(C2c3cc(Cl)ccc3N=C(C)N2CCN2CCCCC2)cc1` (racemic), 1500 nM; for `CC1=Nc2c(-c3ccccc3)cc(Cl)cc2C(c2ccccc2)N1CCCN(C)C` (racemic), 24000 nM.
On the same count and under the same terms, the result for `CC1=Nc2ccc(Cl)cc2C(Cc2ccccc2)N1CCN1CCCCC1` (racemic) reads 50000 nM; that for `O=C1CN2C(=Nc3ccc(Br)cc3C2c2ccccc2)CN1` (racemic), 37000 nM; that for `CC1=Nc2ccc(Cl)cc2C(c2ccccc2)N1CCc1ccccc1` (racemic), 2000 nM.
As to `CC1=Nc2ccc(Cl)cc2C(c2ccc(F)cc2)N1CCN1CCCCC1` (racemic), the IC50 on Trypanothione reductase [1] turned out to be 4900 nM.
With `CC1=Nc2ccc(Cl)cc2C(c2ccccc2)N1CCNC(=O)Cc1ccccc1` (racemic), the IC50 on Trypanothione reductase [1] is 1800 nM.
Take `CC1=Nc2ccc(Br)cc2C(c2ccccc2)N1CC(=O)O` (racemic): at Trypanothione reductase [1], the IC50 came out at 37000 nM.
`CC1=Nc2ccc(Cl)cc2C(c2ccc(C)cc2)N1CCN1CCCCC1` (racemic): on Trypanothione reductase [1], the IC50 came to 590 nM. The EC50 in test [2] is 1400 nM; in the test with MRC5, 5000 nM.
Regarding `COC(=O)CN1C(CCN2CCOCC2)=Nc2ccc(Br)cc2C1c1ccccc1` (racemic), the IC50 on Trypanothione reductase [1] was 93000 nM.
Take `COC(=O)CN1C(C)=Nc2ccc(Cl)cc2C1c1ccccc1` (racemic): the IC50 on Trypanothione reductase [1] was 9400 nM.
Turning to `CC1=Nc2ccc(Cl)cc2C(c2cccc(F)c2)N1CCN1CCCCC1` (stereo unspecified), the IC50 at Trypanothione reductase [1] came to 900 nM. Also, the values for the EC50 (in test [2]; in the test on MRC5) were 2000 nM and 10000 nM, respectively.
Consider `COCC(=O)N1CCN(CCN2C(C)=Nc3ccc(Cl)cc3C2c2ccccc2)CC1` (racemic), for which the IC50 on Trypanothione reductase [1] stood at 1600 nM.
Same read-out and setting: the result for `CC1=Nc2ccc(Cl)cc2C(c2cccc(O)c2)N1CCN1CCCCC1` (racemic) reads 1600 nM; that for `CC1=Nc2ccc(Cl)cc2C(c2ccccc2)N1CCNC(=O)c1ccccc1` (racemic), 1700 nM; that for `CC1=Nc2ccc(-c3ccncc3)cc2C(c2ccccc2)N1CCN1CCCCC1` (stereo unspecified), 4400 nM.
The same measure, in the same setting: the result for `CC(=O)NCCN1C(C)=Nc2ccc(Cl)cc2C1c1ccccc1` (racemic) reads 2100 nM.
With `CC1=Nc2ccc(Cl)cc2C(c2ccc(Cl)c(Cl)c2)N1CCN1CCCCC1` (racemic), on Trypanothione reductase [1], the IC50 came out at 1300 nM.
The same measure, in the same setting: the result for `CC1=Nc2ccc(-c3cccc4ccccc34)cc2C(c2ccccc2)N1CCN1CCCCC1` (racemic) reads 8000 nM; that for `CC1=Nc2ccc(Cl)cc2C(c2ccc(C)c(C)c2)N1CCN1CCCCC1` (racemic), 6800 nM.
Still for that read-out and setting: for `CC1=Nc2ccc(Cl)cc2C(c2ccccc2)N1Cc1ccc(Cl)cc1` (racemic) the value was 2200 nM.
Regarding `CC1=Nc2ccc(Cl)cc2C(c2ccccc2)N1Cc1ccccc1` (racemic), the half-maximal inhibitory concentration (IC50) at Trypanothione reductase [1] worked out at 930 nM. The EC50 in test [2] is 13000 nM; in the test with MRC5, 46000 nM.
Consider `CC1=Nc2ccc(Cl)cc2C(c2ccc(Cl)cc2)N1CCN1CCCCC1` (racemic), for which the IC50 on Trypanothione reductase [1] is 730 nM.
Still for that read-out and setting: the result for `COc1ccc(C2(O)c3cc(Cl)ccc3N=C(C)N2CCN2CCCCC2)cc1` (racemic) reads 4900 nM; that for `CC1=Nc2ccc(Cl)cc2C(c2ccccc2)N1CCNC(=O)C1CC1` (racemic), 2300 nM; that for `CC1=Nc2ccc(Cl)cc2C(O)(c2ccc(F)cc2)N1CCN1CCCCC1` (racemic), 8300 nM.
Take `COc1ccccc1CN1C(C)=Nc2ccc(Cl)cc2C1c1ccccc1` (racemic): on Trypanothione reductase [1], the IC50 amounted to 1100 nM.
Same read-out and setting: the result for `CC1=Nc2ccc(-c3ccco3)cc2C(c2ccccc2)N1CCN1CCCCC1` (racemic) reads 1300 nM; that for `COC(=O)CN1C(c2ccccc2)=Nc2ccc(C)cc2C1c1ccccc1` (racemic), over 100000 nM.
As for `CCOC(=O)CN1C(C)=Nc2ccc(Br)cc2C1c1ccccc1` (racemic), the 50% inhibitory concentration (IC50) on Trypanothione reductase [1] was 12000 nM.
Same read-out and setting: for `CC1=Nc2ccc(Cl)cc2C(c2ccccc2)N1CCN(C)C` (racemic) the value was 3500 nM.
For `CC1=Nc2ccc(Br)cc2C(c2ccccc2)N1CCN1CCCCC1` (racemic), the IC50 on Trypanothione reductase [1] was determined as 790 nM. Also, the results for the EC50 (in test [2]; in the test on MRC5) were 440 nM and 8400 nM, respectively.
As to `CC1=Nc2ccc(Cl)cc2C(c2ccccc2)N1Cc1cccc(N(C)C)c1` (racemic), the half-inhibitory concentration (IC50) on Trypanothione reductase [1] stood at 810 nM. For the same molecule, the EC50 in test [2] is 6400 nM; in the test with MRC5 it was 27000 nM.
As for `COC(=O)CN1C(CN2CCOCC2)=Nc2ccc(Br)cc2C1c1ccccc1` (racemic), at Trypanothione reductase [1], the IC50 is 89000 nM.
As to `CC1=Nc2ccc(Cl)cc2C(c2ccccc2)N1Cc1cccc(C(F)(F)F)c1` (racemic), the IC50 at Trypanothione reductase [1] is 1500 nM.
Turning to `CC1=Nc2ccc(Cl)cc2C(c2ccccc2)N1CCN1CCCCC1` (racemic), the IC50 at Trypanothione reductase [1] is 1800 nM. The results for the EC50 (in test [2]; with MRC5) were 1300 nM and 14000 nM, respectively.
In the same order, the values of `CC1=Nc2ccc(I)cc2C(c2ccccc2)N1CCN1CCCCC1` (racemic) are 350 nM, 550 nM and 6800 nM.
In the case of `CC1=Nc2ccc(Br)cc2C(c2ccccc2)N1CC(=O)NN` (racemic), the IC50 on Trypanothione reductase [1] was determined as 15000 nM.
On the same count and under the same terms, the result for `CC(=O)N1CCN(CCN2C(C)=Nc3ccc(Cl)cc3C2c2ccccc2)CC1` (racemic) reads 1700 nM.
For `CC1=Nc2ccc(Cl)cc2C(c2ccccc2)N1Cc1cccc(Cl)c1` (racemic), the IC50 on Trypanothione reductase [1] came to 3500 nM.
Turning to `CC1=Nc2ccc(Cl)cc2C(c2ccccc2)N1CCN1CCN(C(=O)OC(C)(C)C)CC1` (racemic), the IC50 at Trypanothione reductase [1] was found to be 1500 nM.
Same read-out and setting: for `CCC1=Nc2ccc(Br)cc2C(c2ccccc2)N1CC(=O)OC` (racemic) the value was 23000 nM; for `CC1=Nc2ccc(Cl)cc2C(c2cccc(C)c2)N1CCN1CCCCC1` (racemic), 4600 nM.
Regarding `CC1=Nc2ccc(Cl)cc2C(c2ccccc2)N1CCNC(=O)CN(C)C` (racemic), the IC50 on Trypanothione reductase [1] is 810 nM. For the same molecule, the half-maximal effective concentration (EC50) in test [2] amounted to 13000 nM; in the test with MRC5, 12000 nM.
Take `CC1=Nc2ccc(Cl)cc2C(c2ccccc2)N1CCN1CCN(C)CC1` (racemic): at Trypanothione reductase [1], the IC50 turned out to be 930 nM. The molecule also gave an EC50 in the test with MRC5 of 4600 nM. Besides, the Ki on Trypanothione reductase [3] turned out to be 320 nM.
For `CC1=Nc2ccccc2C(c2ccccc2)N1CCN1CCCCC1` (racemic), on Trypanothione reductase [1], the IC50 came to 780 nM. Moreover, the EC50 in test [2] was determined as 12000 nM; in the test on MRC5 it was 23000 nM.
Take `CNCCN1C(C)=Nc2ccc(Cl)cc2C1c1ccccc1` (racemic): on Trypanothione reductase [1], the IC50 worked out at 2000 nM.
The same measure, in the same setting: for `CC1=Nc2ccc(-c3ccsc3)cc2C(c2ccccc2)N1CCN1CCCCC1` (stereo unspecified) the value was 790 nM.
Same read-out and setting: for `CC1=Nc2ccc(Cl)cc2C(c2ccccc2)N1Cc1ccc(C)cc1` (racemic) the value was 1300 nM; for `CC1=Nc2ccc(Cl)cc2C(c2ccc(O)cc2)N1CCN1CCCCC1` (racemic), 20000 nM.
With `CC1=Nc2ccc(Cl)cc2C(c2ccccc2)N1CCN1CCN(C(=O)C2CC2)CC1` (racemic), the IC50 on Trypanothione reductase [1] came to 1500 nM.
`CC1=Nc2ccc(Cl)cc2C(c2ccccc2)N1CCN1CCN(C(=O)c2ccco2)CC1` (racemic): the half-inhibitory concentration (IC50) on Trypanothione reductase [1] came to 420 nM. In addition, the EC50 in test [2] is 10000 nM; in the test with MRC5, 23000 nM.
Regarding `COC(=O)CN1C(c2cc(OC)c(OC)c(OC)c2)=Nc2ccc(C)cc2C1c1ccccc1` (racemic), the IC50 on Trypanothione reductase [1] is over 100000 nM.
The same measure, in the same setting: for `COC(=O)CN1C(C)=Nc2ccc(Br)cc2C1c1ccccc1Cl` (racemic) the value was over 100000 nM; for `CC1=Nc2ccc(Cl)cc2C(C2CCCCC2)N1CCN1CCCCC1` (racemic), 27000 nM.
Same read-out and setting: for `CC1=Nc2ccc(Cl)cc2C(c2ccccc2)N1Cc1ccc(C(F)(F)F)cc1` (racemic) the value was 2200 nM; for `CC1=Nc2ccc(Cl)cc2C(c2ccccc2)N1CCNC(=O)OC(C)(C)C` (racemic), 2600 nM.
For `CC1=Nc2ccc(Cl)cc2C(c2ccccc2)N1CCN1CCN(C(=O)Cc2ccccc2)CC1` (racemic), the IC50 on Trypanothione reductase [1] turned out to be 2000 nM.
Same read-out and setting: for `CC1=Nc2ccc(Cl)cc2C(c2ccccc2)N1CCN1CCN(C(=O)c2ccccc2)CC1` (racemic) the value was 1600 nM.
As to `CC1=Nc2ccc(Cl)cc2C(c2ccccc2)N1Cc1ccccc1F` (racemic), the IC50 on Trypanothione reductase [1] came out at 940 nM. In addition, the EC50 worked out at 14000 nM in test [2] and 36000 nM with MRC5.
Regarding `CC1=Nc2ccc(Cl)cc2C(c2cccc(Cl)c2)N1CCN1CCCCC1` (stereo unspecified), at Trypanothione reductase [1], the IC50 amounted to 1200 nM.
In the case of `CC1=Nc2ccc(-c3ccccc3)cc2C(c2ccccc2)N1CCN1CCCCC1` (racemic), the IC50 on Trypanothione reductase [1] was 7300 nM. Besides, the EC50 was 750 nM in test [2] and 3400 nM with MRC5.
